Laboratory results published in ChEMBL document CHEMBL1926550, “Synthesis and antibacterial activity of naphthyridone derivatives containing mono/difluoro-methyloxime pyrrolidine scaffolds” (2012).
≈ marks a conversion by molar mass, not a printed value.

Experiments:
Type in all cases: functional
Escherichia coli [1] = test: Antibacterial activity against Escherichia coli 10-1 after 18 hrs by two fold serial dilution method; conditions: 10-1, 18 h
In short: (§1)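 Agar two-fold serial dilution in melted Mueller-Hinton agar, final concentrations 128 down to 0.008 μg/mL. Plates inoculated with 10⁴ cfu and incubated at 35 °C for 18 h. MIC taken as the lowest concentration giving no visible growth on the plate.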

Escherichia coli [2] = test: Antibacterial activity against Escherichia coli 10-2 after 18 hrs by two fold serial dilution method; conditions: 10-2, 18 h; in short: as §1
Escherichia coli [3] = test: Antibacterial activity against Escherichia coli 10-3 after 18 hrs by two fold serial dilution method; conditions: 10-3, 18 h; in short: as §1
Klebsiella pneumoniae [4] = test: Antibacterial activity against Klebsiella pneumoniae 09-2 after 18 hrs by two fold serial dilution method; conditions: 09-2, 18 h; in short: as §1
Klebsiella pneumoniae [5] = test: Antibacterial activity against Klebsiella pneumoniae 10-1 after 18 hrs by two fold serial dilution method; conditions: 10-1, 18 h; in short: as §1
Klebsiella pneumoniae [6] = test: Antibacterial activity against Klebsiella pneumoniae 10-3 after 18 hrs by two fold serial dilution method; conditions: 10-3, 18 h; in short: as §1
Pseudomonas aeruginosa [7] = test: Antibacterial activity against Pseudomonas aeruginosa ATCC 27853 after 18 hrs by two fold serial dilution method; conditions: ATCC 27853, 18 h; in short: as §1
Pseudomonas aeruginosa [8] = test: Antibacterial activity against Pseudomonas aeruginosa 10-1 after 18 hrs by two fold serial dilution method; conditions: 10-1, 18 h; in short: as §1
Pseudomonas aeruginosa [9] = test: Antibacterial activity against Pseudomonas aeruginosa 10-2 after 18 hrs by two fold serial dilution method; conditions: 10-2, 18 h; in short: as §1
Pseudomonas aeruginosa [10] = test: Antibacterial activity against Pseudomonas aeruginosa 10-3 after 18 hrs by two fold serial dilution method; conditions: 10-3, 18 h; in short: as §1
[11] = tested on: Staphylococcus epidermidis; test: Antibacterial activity against methicillin-resistant Staphylococcus epidermidis 10-4 after 18 hrs by two fold serial dilution method; conditions: 10-4, 18 h
In short: (§2)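 Agar two-fold serial dilution in melted Mueller-Hinton agar, 128 to 0.008 μg/mL. Plates inoculated with 10⁴ cfu, incubated 35 °C for 18 h. MIC taken as lowest concentration giving no visible growth on the plate.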

Staphylococcus aureus [12] = test: Antibacterial activity against methicillin-resistant Staphylococcus aureus 10-2 infected KM mouse systemic infection model assessed as decrease in mouse mortality administered orally twice after 1 and 4 hrs post infection measured up to 7 days; conditions: 10-2, po
In short: (§3)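 Strains grown on MH agar at 35 °C for 18 h, suspended in gastric mucin. Male KM mice (19–21 g), groups of 10, infected intraperitoneally with 0.5 mL at 5–10× MLD. Four oral dose levels per drug at 1 and 4 h post infection. Mortality followed 7 days; ED50 with 95% confidence limits by Bliss method.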

[13] = tested on: Staphylococcus epidermidis; test: Antibacterial activity against methicillin-resistant Staphylococcus epidermidis 10-4 infected KM mouse systemic infection model assessed as decrease in mouse mortality administered orally twice after 1 and 4 hrs post infection measured up to 7 days; conditions: 10-4, po; in short: as §3
Escherichia coli [14] = test: Antibacterial activity against Escherichia coli 10-2 infected KM mouse systemic infection model assessed as decrease in mouse mortality administered orally twice after 1 and 4 hrs post infection measured up to 7 days; conditions: 10-2, po; in short: as §3
Klebsiella pneumoniae [15] = test: Antibacterial activity against Klebsiella pneumoniae 10-3 infected KM mouse systemic infection model assessed as decrease in mouse mortality administered orally twice after 1 and 4 hrs post infection measured up to 7 days; conditions: 10-3, po; in short: as §3
Pseudomonas aeruginosa [16] = test: Antibacterial activity against Pseudomonas aeruginosa 10-1 infected KM mouse systemic infection model assessed as decrease in mouse mortality administered orally twice after 1 and 4 hrs post infection measured up to 7 days; conditions: 10-1, po; in short: as §3
Enterococcus faecium [17] = test: Antibacterial activity against Enterococcus faecium 09-1 after 18 hrs by two fold serial dilution method; conditions: 09-1, 18 h; in short: as §1
Staphylococcus aureus [18] = test: Antibacterial activity against Staphylococcus aureus ATCC 25923 after 18 hrs by two fold serial dilution method; conditions: ATCC 25923, 18 h; in short: as §1
Staphylococcus aureus [19] = test: Antibacterial activity against methicillin-resistant Staphylococcus aureus 10-1 after 18 hrs by two fold serial dilution method; conditions: 10-1, 18 h; in short: as §2
Staphylococcus aureus [20] = test: Antibacterial activity against methicillin-resistant Staphylococcus aureus 10-2 after 18 hrs by two fold serial dilution method; conditions: 10-2, 18 h; in short: as §2
Staphylococcus aureus [21] = test: Antibacterial activity against methicillin-resistant Staphylococcus aureus 10-3 after 18 hrs by two fold serial dilution method; conditions: 10-3, 18 h; in short: as §2
Staphylococcus aureus [22] = test: Antibacterial activity against methicillin-resistant Staphylococcus aureus 10-4 after 18 hrs by two fold serial dilution method; conditions: 10-4, 18 h; in short: as §2
Staphylococcus aureus [23] = test: Antibacterial activity against methicillin-sensitive Staphylococcus aureus 10-1 after 18 hrs by two fold serial dilution method; conditions: 10-1, 18 h; in short: as §1
Staphylococcus aureus [24] = test: Antibacterial activity against methicillin-sensitive Staphylococcus aureus 10-2 after 18 hrs by two fold serial dilution method; conditions: 10-2, 18 h; in short: as §1
Staphylococcus aureus [25] = test: Antibacterial activity against methicillin-sensitive Staphylococcus aureus 10-3 after 18 hrs by two fold serial dilution method; conditions: 10-3, 18 h; in short: as §1
Staphylococcus aureus [26] = test: Antibacterial activity against methicillin-sensitive Staphylococcus aureus 10-4 after 18 hrs by two fold serial dilution method; conditions: 10-4, 18 h; in short: as §1
Staphylococcus aureus [27] = test: Antibacterial activity against methicillin-sensitive Staphylococcus aureus 10-5 after 18 hrs by two fold serial dilution method; conditions: 10-5, 18 h; in short: as §1
Staphylococcus aureus [28] = test: Antibacterial activity against methicillin-sensitive Staphylococcus aureus 10-6 after 18 hrs by two fold serial dilution method; conditions: 10-6, 18 h; in short: as §1
[29] = tested on: Staphylococcus epidermidis; test: Antibacterial activity against methicillin-resistant Staphylococcus epidermidis 10-1 after 18 hrs by two fold serial dilution method; conditions: 10-1, 18 h; in short: as §2
[30] = tested on: Staphylococcus epidermidis; test: Antibacterial activity against methicillin-resistant Staphylococcus epidermidis 10-2 after 18 hrs by two fold serial dilution method; conditions: 10-2, 18 h; in short: as §2
[31] = tested on: Staphylococcus epidermidis; test: Antibacterial activity against methicillin-sensitive Staphylococcus epidermidis 10-1 after 18 hrs by two fold serial dilution method; conditions: 10-1, 18 h; in short: as §1
[32] = tested on: Staphylococcus epidermidis; test: Antibacterial activity against methicillin-sensitive Staphylococcus epidermidis 10-2 after 18 hrs by two fold serial dilution method; conditions: 10-2, 18 h; in short: as §1
Streptococcus pneumoniae = test: Antibacterial activity against Streptococcus pneumoniae 10-1 after 18 hrs by two fold serial dilution method; conditions: 10-1, 18 h; in short: as §1
Enterococcus faecium [33] = test: Antibacterial activity against Enterococcus faecium 09-2 after 18 hrs by two fold serial dilution method; conditions: 09-2, 18 h; in short: as §1
Enterococcus faecium [34] = test: Antibacterial activity against Enterococcus faecium 09-3 after 18 hrs by two fold serial dilution method; conditions: 09-3, 18 h; in short: as §1
Enterococcus faecium [35] = test: Antibacterial activity against Enterococcus faecium 09-4 after 18 hrs by two fold serial dilution method; conditions: 09-4, 18 h; in short: as §1
Enterococcus faecium [36] = test: Antibacterial activity against Enterococcus faecium 09-5 after 18 hrs by two fold serial dilution method; conditions: 09-5, 18 h; in short: as §1
Enterococcus faecium [37] = test: Antibacterial activity against Enterococcus faecium 09-6 after 18 hrs by two fold serial dilution method; conditions: 09-6, 18 h; in short: as §1
Enterococcus faecalis [38] = test: Antibacterial activity against Enterococcus faecalis 09-1 after 18 hrs by two fold serial dilution method; conditions: 09-1, 18 h; in short: as §1
Enterococcus faecalis [39] = test: Antibacterial activity against Enterococcus faecalis 09-2 after 18 hrs by two fold serial dilution method; conditions: 09-2, 18 h; in short: as §1
Escherichia coli [40] = test: Antibacterial activity against Escherichia coli ATCC 25922 after 18 hrs by two fold serial dilution method; conditions: ATCC 25922, 18 h; in short: as §1
Escherichia coli [41] = test: Antibacterial activity against Escherichia coli 09-1 after 18 hrs by two fold serial dilution method; conditions: 09-1, 18 h; in short: as §1
Escherichia coli [42] = test: Antibacterial activity against Escherichia coli 09-2 after 18 hrs by two fold serial dilution method; conditions: 09-2, 18 h; in short: as §1
Escherichia coli [43] = test: Antibacterial activity against Escherichia coli 09-3 after 18 hrs by two fold serial dilution method; conditions: 09-3, 18 h; in short: as §1

SMILES: CO/N=C1\CN(c2nc3c(cc2F)c(=O)c(C(=O)O)cn3C2CC2)CC1CN (centres undefined) [GEMIFLOXACIN]
- MIC (Escherichia coli [1]): 16 µg/mL (≈ 41.1 µM)
- MIC (Escherichia coli [2]): 0.25 µg/mL (≈ 0.642 µM)
- MIC (Escherichia coli [3]): 4 µg/mL (≈ 10.3 µM)
- MIC (Klebsiella pneumoniae [4]): 16 µg/mL (≈ 41.1 µM)
- MIC (Klebsiella pneumoniae [5]): 0.015 µg/mL (≈ 0.0385 µM)
- MIC (Klebsiella pneumoniae [6]): 0.5 µg/mL (≈ 1.28 µM)
- MIC (Pseudomonas aeruginosa [7]): 0.5 µg/mL (≈ 1.28 µM)
- MIC (Pseudomonas aeruginosa [8]): 0.25 µg/mL (≈ 0.642 µM)
- MIC (Pseudomonas aeruginosa [9]): 16 µg/mL (≈ 41.1 µM)
- MIC (Pseudomonas aeruginosa [10]): 2 µg/mL (≈ 5.14 µM)
- MIC [11]: 4 µg/mL (≈ 10.3 µM)
- ED50 (Staphylococcus aureus [12]): 14.9 mg/kg
- ED50 [13]: 24 mg/kg
- ED50 (Escherichia coli [14]): 6.86 mg/kg
- ED50 (Klebsiella pneumoniae [15]): 108 mg/kg
- ED50 (Pseudomonas aeruginosa [16]): 129 mg/kg
- MIC (Enterococcus faecium [17]): 16 µg/mL (≈ 41.1 µM)
- MIC (Staphylococcus aureus [18]): 0.008 µg/mL (≈ 0.0205 µM)
- MIC (Staphylococcus aureus [19]): 16 µg/mL (≈ 41.1 µM)
- MIC (Staphylococcus aureus [20]): 0.5 µg/mL (≈ 1.28 µM)
- MIC (Staphylococcus aureus [21]): 16 µg/mL (≈ 41.1 µM)
- MIC (Staphylococcus aureus [22]): 16 µg/mL (≈ 41.1 µM)
- MIC (Staphylococcus aureus [23]): 0.008 µg/mL (≈ 0.0205 µM)
- MIC (Staphylococcus aureus [24]): 2 µg/mL (≈ 5.14 µM)
- MIC (Staphylococcus aureus [25]): 0.06 µg/mL (≈ 0.154 µM)
- MIC (Staphylococcus aureus [26]): 0.015 µg/mL (≈ 0.0385 µM)
- MIC (Staphylococcus aureus [27]): 0.5 µg/mL (≈ 1.28 µM)
- MIC (Staphylococcus aureus [28]): 0.008 µg/mL (≈ 0.0205 µM)
- MIC [29]: 0.25 µg/mL (≈ 0.642 µM)
- MIC [30]: 0.5 µg/mL (≈ 1.28 µM)
- MIC [31]: 2 µg/mL (≈ 5.14 µM)
- MIC [32]: 16 µg/mL (≈ 41.1 µM)
- MIC (Streptococcus pneumoniae): 0.015 µg/mL (≈ 0.0385 µM)
- MIC (Enterococcus faecium [33]): 16 µg/mL (≈ 41.1 µM)
- MIC (Enterococcus faecium [34]): 4 µg/mL (≈ 10.3 µM)
- MIC (Enterococcus faecium [35]): 0.03 µg/mL (≈ 0.077 µM)
- MIC (Enterococcus faecium [36]): 16 µg/mL (≈ 41.1 µM)
- MIC (Enterococcus faecium [37]): 0.03 µg/mL (≈ 0.077 µM)
- MIC (Enterococcus faecalis [38]): 2 µg/mL (≈ 5.14 µM)
- MIC (Enterococcus faecalis [39]): 4 µg/mL (≈ 10.3 µM)
- MIC (Escherichia coli [40]): 0.008 µg/mL (≈ 0.0205 µM)
- MIC (Escherichia coli [41]): 16 µg/mL (≈ 41.1 µM)
- MIC (Escherichia coli [42]): 32 µg/mL (≈ 82.2 µM)
- MIC (Escherichia coli [43]): 16 µg/mL (≈ 41.1 µM)
